Laboratory results from ChEMBL document CHEMBL1139312, “Synthesis and SAR of 6-chloro-4-fluoroalkylamino-2-heteroaryl-5-(substituted)phenylpyrimidines as anti-cancer agents” (Bioorg Med Chem, 2009).
In brackets after ≈: the same amount, converted by molar mass. Activity calls are given as the source filed them. The rule behind the calls is not given here.

Experiments:
COLO 205 = experiment: Antiproliferative activity against human COLO205 cells after 24 hrs by MTS assay; assay type: functional, cell-based
[1] = Antiproliferative activity against human KBV1 cells after 3 days by SRB assay; assay type: functional, cell-based; conditions: KB-V1, 72 h
[2] = Ratio of IC50 for human KBV1 cells to IC50 for human KB cells; assay type: functional
How it was run: (§1)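 Resistance ratio: IC50 in KB 8.5 or KB V1 cells divided by IC50 in parental KB cells, each IC50 from 10-concentration duplicate dose–response curves; ratio near 1 means no resistance.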

KB [3] = experiment: Antiproliferative activity against human KB cells after 3 days by SRB assay; assay type: functional, cell-based; conditions: 72 h
[4] = Antiproliferative activity against human KB 8.5 cells after 3 days by SRB assay; assay type: functional, cell-based; conditions: 72 h
KB [5] = experiment: Ratio of IC50 for human KB 8.5 cells to IC50 for human KB cells; assay type: functional; how it was run: as §1
[6] = Induction of tubulin polymerization
NCI-H460 = experiment: Antitumor activity against human H460 cells xenografted in Foxn1nu mouse assessed as reduction in tumor growth at 2.5 to 10 mg/kg, po; assay type: functional, organism-based
How it was run: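 Female NU/NU-Foxn1nu mice were injected s.c. in the flank with 1 × 10⁶ H460 cells per animal and staged (randomized) when tumors reached about 100 mg. Compound was given by oral gavage in Klucel on days 0 and 7 after staging. Controls received vehicle only, i.v. Nine animals per group; tumor mass was followed over days.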

LOX = experiment: Antitumor activity against human LOX cells xenografted in Foxn1nu mouse assessed as reduction in tumor growth at 1 to 6 mg/kg, iv; assay type: functional, organism-based
How it was run: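 LOX melanoma cells (2 × 10⁶ per animal) were implanted s.c. in the flank of female NU/NU-Foxn1nu mice, which were staged at about 100 mg tumor mass. Compound was dosed i.v. in 0.9% saline on days 1, 5 and 9 after staging, with a vehicle-only i.v. control. Five mice per group. Relative tumor growth = mean tumor mass on day d / group mean on day 0.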

[7] = Metabolic stability in male human liver microsomes at 1 uM after 30 mins; assay type: ADME, Microsome
How it was run: (§2)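 Liver microsomes (1 mg/mL) from each species and sex were incubated with compound for 30 min at 37 °C in the presence of NADPH. Read-out was metabolic half-life (t1/2).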

[8] = Metabolic stability in male cynomolgus monkey liver microsomes at 1 uM after 30 mins; assay type: ADME, Macaca fascicularis, Microsome; how it was run: as §2
[9] = Bioavailability in rat; assay type: ADME, organism-based; conditions: in vivo
How it was run: (§3)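 Rat pharmacokinetic parameters were derived by non-compartmental, model-independent analysis.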

[10] = Metabolic stability in male Sprague-Dawley rat liver microsomes at 1 uM after 30 mins; assay type: ADME, Microsome; how it was run: as §2
[11] = Metabolic stability in female nude mouse liver microsomes at 1 uM after 30 mins; assay type: ADME, Microsome; how it was run: as §2
[12] = Half life in rat; assay type: ADME, organism-based; conditions: in vivo; how it was run: as §3
[13] = Metabolic stability in female Sprague-Dawley rat liver microsomes at 1 uM after 30 mins; assay type: ADME, Microsome; how it was run: as §2
[14] = Volume of distribution in rat; assay type: ADME, organism-based; conditions: in vivo; how it was run: as §3
[15] = Clearance in rat; assay type: ADME, organism-based; conditions: in vivo; how it was run: as §3
[16] = Metabolic stability in male Beagle dog liver microsomes at 1 uM after 30 mins; assay type: ADME, Canis lupus familiaris, Microsome; how it was run: as §2
[17] = Aqueous solubility at pH 7.4 by shake flask method; assay type: physicochemical

C[C@H](Nc1nc(-n2cccn2)nc(Cl)c1-c1c(F)cc(F)cc1F)C(F)(F)F
IC50 (COLO 205; Homo sapiens, COLO 205, 24 h): 19 nM

Cn1ccnc1-c1nc(Cl)c(-c2c(F)cc(F)cc2F)c(NCC(F)(F)F)n1
IC50 (COLO 205; Homo sapiens, COLO 205, 24 h): 77 nM

C[C@H](Nc1nc(-c2cnccn2)nc(Cl)c1-c1c(F)cc(F)cc1F)C(F)(F)F
IC50 (COLO 205; Homo sapiens, COLO 205, 24 h): 51 nM

CN(C)CCCOc1cc(F)c(-c2c(Cl)nc(-c3cnccn3)nc2NCC(F)(F)F)c(F)c1 [listing 1 of 2 here]
IC50 (COLO 205; colo 205): 22 nM | IC50 [1]: 99 nM | Ratio IC50 [2]: 5 | IC50 (KB [3]): 20 nM | IC50 [4]: 24 nM | Ratio IC50 (KB [5]): 1.2

CN(C)CCCOc1cc(F)c(-c2c(Cl)nc(-c3cnccn3)nc2NCC(F)(F)F)c(F)c1 [listing 2 of 2 here]
IC50 (COLO 205; Homo sapiens, COLO 205, 24 h): 18 nM

Fc1cc(F)c(-c2c(Cl)nc(-c3nccc4ccccc34)nc2NCC(F)(F)F)c(F)c1
IC50 (COLO 205; Homo sapiens, COLO 205, 24 h): 4680 nM

Fc1cc(F)c(-c2c(Cl)nc(-c3cccnc3)nc2NCC(F)(F)F)c(F)c1
IC50 (COLO 205; Homo sapiens, COLO 205, 24 h): 3930 nM

Fc1cc(F)c(-c2c(Cl)nc(-c3cccs3)nc2NCC(F)(F)F)c(F)c1
IC50 (COLO 205; Homo sapiens, COLO 205, 24 h): 3460 nM

C[C@H](Nc1nc(-c2ccccn2)nc(Cl)c1-c1c(F)cc(F)cc1F)C(F)(F)F
IC50 (COLO 205; Homo sapiens, COLO 205, 24 h): 29 nM

Fc1cc(F)c(-c2c(Cl)nc(-c3ncccn3)nc2NCC(F)(F)F)c(F)c1
IC50 (COLO 205; Homo sapiens, COLO 205, 24 h): 265 nM

Fc1cc(F)c(-c2c(Cl)nc(-c3ccc4ccccc4n3)nc2NCC(F)(F)F)c(F)c1
IC50 (COLO 205; Homo sapiens, COLO 205, 24 h): 250 nM

CN(C)CCCOc1cc(F)c(-c2c(Cl)nc(-c3ncccn3)nc2NCC(F)(F)F)c(F)c1
IC50 (COLO 205; Homo sapiens, COLO 205, 24 h): 49 nM

CN(C)CCOc1cc(F)c(-c2c(Cl)nc(-c3cnccn3)nc2NCC(F)(F)F)c(F)c1
IC50 (COLO 205; Homo sapiens, COLO 205, 24 h): 128 nM

Fc1cc(F)c(-c2c(Cl)nc(-c3ccncc3)nc2NCC(F)(F)F)c(F)c1
IC50 (COLO 205; Homo sapiens, COLO 205, 24 h): > 5000 nM

Fc1cc(F)c(-c2c(Cl)nc(-n3cccn3)nc2NCC(F)(F)F)c(F)c1
IC50 (COLO 205; Homo sapiens, COLO 205, 24 h): 53 nM

CNCCCOc1cc(F)c(-c2c(Cl)nc(-c3cnccn3)nc2N[C@@H](C)C(F)(F)F)c(F)c1 [listing 1 of 3 here]
Activity [6]: Active | Activity (NCI-H460): Active | Activity (LOX): Active

CNCCCOc1cc(F)c(-c2c(Cl)nc(-n3cccn3)nc2N[C@@H](C)C(F)(F)F)c(F)c1 [listing 1 of 3 here]
Activity [6]: Active

Fc1cc(F)c(-c2c(Cl)nc(-n3ccnc3)nc2NCC(F)(F)F)c(F)c1
IC50 (COLO 205; Homo sapiens, COLO 205, 24 h): 3030 nM

Fc1cc(F)c(-c2c(Cl)nc(-c3ccccn3)nc2NCC(F)(F)F)c(F)c1
IC50 (COLO 205; Homo sapiens, COLO 205, 24 h): 39 nM

Fc1cc(F)c(-c2c(Cl)nc(-c3cc4ccccc4cn3)nc2NCC(F)(F)F)c(F)c1
IC50 (COLO 205; Homo sapiens, COLO 205, 24 h): 119 nM

CNCCCOc1cc(F)c(-c2c(Cl)nc(-c3ccccn3)nc2N[C@@H](C)C(F)(F)F)c(F)c1 [listing 1 of 3 here]
IC50 [1]: 423 nM | Ratio IC50 [2]: 68 | IC50 (KB [3]): 6.2 nM | IC50 [4]: 21 nM

CNCCCOc1cc(F)c(-c2c(Cl)nc(-c3ccccn3)nc2N[C@@H](C)C(F)(F)F)c(F)c1 [listing 2 of 3 here]
IC50 (COLO 205; Homo sapiens, COLO 205, 24 h): 5.2 nM

Fc1cc(F)c(-c2c(Cl)nc(-c3ccco3)nc2NCC(F)(F)F)c(F)c1
IC50 (COLO 205; Homo sapiens, COLO 205, 24 h): 232 nM

CNCCCOc1cc(F)c(-c2c(Cl)nc(-c3cnccn3)nc2N[C@@H](C)C(F)(F)F)c(F)c1 [listing 2 of 3 here]
IC50 (COLO 205; colo 205): 6.9 nM | IC50 [1]: 405 nM | Ratio IC50 [2]: 58 | half-life at 1 µM [7]: > 1 h | half-life at 1 µM [8]: > 1 h | bioavailability [9]: 100% | half-life at 1 µM [10]: > 1 h | half-life at 1 µM [11]: > 1 h | IC50 (KB [3]): 7 nM | half-life [12]: 8.6 h | IC50 [4]: 24 nM | half-life at 1 µM [13]: > 1 h | Vd [14]: 14 L/kg | clearance [15]: 21 mL/min/kg | half-life at 1 µM [16]: > 1 h | solubility thermodynamic [17]: 540 µg/mL (≈ 1070 µM) | Ratio IC50 (KB [5]): 3.4

CN(C)CCCCOc1cc(F)c(-c2c(Cl)nc(-c3cnccn3)nc2NCC(F)(F)F)c(F)c1
IC50 (COLO 205; Homo sapiens, COLO 205, 24 h): 32 nM

Fc1cc(F)c(-c2c(Cl)nc(-c3cnccn3)nc2NCC(F)(F)F)c(F)c1
IC50 (COLO 205; Homo sapiens, COLO 205, 24 h): 84 nM

CN(C)CCCOc1cc(F)c(-c2c(Cl)nc(-n3ccnc3)nc2NCC(F)(F)F)c(F)c1
IC50 (COLO 205; Homo sapiens, COLO 205, 24 h): 682 nM

CNCCCOc1cc(F)c(-c2c(Cl)nc(-n3cccn3)nc2N[C@@H](C)C(F)(F)F)c(F)c1 [listing 2 of 3 here]
IC50 [1]: 569 nM | Ratio IC50 [2]: 237 | IC50 (KB [3]): 2.4 nM | IC50 [4]: 32 nM | Ratio IC50 (KB [5]): 13

CNCCCOc1cc(F)c(-c2c(Cl)nc(-n3cccn3)nc2N[C@@H](C)C(F)(F)F)c(F)c1 [listing 3 of 3 here]
IC50 (COLO 205; Homo sapiens, COLO 205, 24 h): 2.4 nM

CC(=O)O[C@H]1C(=O)[C@@]2(C)[C@H]([C@H](OC(=O)c3ccccc3)[C@]3(O)C[C@H](OC(=O)[C@H](O)[C@@H](NC(=O)c4ccccc4)c4ccccc4)C(C)=C1C3(C)C)[C@]1(OC(C)=O)CO[C@@H]1C[C@@H]2O [PACLITAXEL]
IC50 (COLO 205; Homo sapiens, COLO 205, 24 h): 3.3 nM | IC50 [1]: 2010 nM

CNCCCOc1cc(F)c(-c2c(Cl)nc(-c3cnccn3)nc2N[C@@H](C)C(F)(F)F)c(F)c1 [listing 3 of 3 here]
IC50 (COLO 205; Homo sapiens, COLO 205, 24 h): 8.9 nM

CC[C@]1(O)C[C@H]2CN(CCc3c([nH]c4ccccc34)[C@@](C(=O)OC)(c3cc4c(cc3OC)N(C=O)[C@H]3[C@@](O)(C(=O)OC)[C@H](OC(C)=O)[C@]5(CC)C=CCN6CC[C@]43[C@@H]65)C2)C1 [VINCRISTINE]
IC50 (COLO 205; Homo sapiens, COLO 205, 24 h): 2.6 nM | IC50 [1]: 2040 nM | Ratio IC50 [2]: 925 | IC50 (KB [3]): 2.2 nM | IC50 [4]: 58 nM

CNCCCOc1cc(F)c(-c2c(Cl)nc(-c3ccccn3)nc2N[C@@H](C)C(F)(F)F)c(F)c1 [listing 3 of 3 here]
Activity [6]: Active
